From ChEMBL document CHEMBL1154626, “Novel, potent, and selective quinoxaline-based 5-HT(3) receptor ligands. 1. Further structure-activity relationships and pharmacological characterization” (J Med Chem, 2009)

What was measured:
[1] = molecular target: T1, 5-hydroxytryptamine receptor 3A (Cavia porcellus, UniProt O70212); assay: Agonist activity at 5HT3 receptor in voltage-stimulated guinea pig left atrium assessed as positive inotropic potency; format: functional, tissue-based, Cardiac atrium
T1 sequence (O70212 whole entry): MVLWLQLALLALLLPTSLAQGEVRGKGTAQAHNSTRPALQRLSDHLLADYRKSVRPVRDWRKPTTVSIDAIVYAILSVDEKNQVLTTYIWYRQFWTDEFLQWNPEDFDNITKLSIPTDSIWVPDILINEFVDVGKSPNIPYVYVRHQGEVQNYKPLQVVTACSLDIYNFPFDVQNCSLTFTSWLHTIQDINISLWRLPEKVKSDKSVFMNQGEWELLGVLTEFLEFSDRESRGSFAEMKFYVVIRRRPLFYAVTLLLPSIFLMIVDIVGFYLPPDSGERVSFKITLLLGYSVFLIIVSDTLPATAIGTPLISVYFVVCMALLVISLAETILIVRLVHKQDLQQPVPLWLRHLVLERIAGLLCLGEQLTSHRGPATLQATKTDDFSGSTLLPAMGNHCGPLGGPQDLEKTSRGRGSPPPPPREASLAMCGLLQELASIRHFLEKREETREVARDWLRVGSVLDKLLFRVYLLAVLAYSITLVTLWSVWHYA

[2] = molecular target: T1, 5-hydroxytryptamine receptor 3A; assay: Antagonist activity at 5HT3 receptor in spontaneously beating guinea pig right atrium assessed as inhibition of serotonin-induced maximum response by noncompetitive binding assay; format: tissue-based, Cardiac atrium
Method in brief: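 Spontaneously beating guinea pig right atria, exposed 30 min to test compound at 10 μM, followed by cumulative 5-HT log concentration-response curves versus control. Mean ± SEM of five to seven observations.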

[3] = molecular target: T2, 5-hydroxytryptamine receptor 3A (Rattus norvegicus, UniProt P35563); assay: Displacement of [3H]LY278584 from 5HT3 receptor in rat cortical homogenate; conditions: read-out: Ki
T2 sequence (P35563 whole entry): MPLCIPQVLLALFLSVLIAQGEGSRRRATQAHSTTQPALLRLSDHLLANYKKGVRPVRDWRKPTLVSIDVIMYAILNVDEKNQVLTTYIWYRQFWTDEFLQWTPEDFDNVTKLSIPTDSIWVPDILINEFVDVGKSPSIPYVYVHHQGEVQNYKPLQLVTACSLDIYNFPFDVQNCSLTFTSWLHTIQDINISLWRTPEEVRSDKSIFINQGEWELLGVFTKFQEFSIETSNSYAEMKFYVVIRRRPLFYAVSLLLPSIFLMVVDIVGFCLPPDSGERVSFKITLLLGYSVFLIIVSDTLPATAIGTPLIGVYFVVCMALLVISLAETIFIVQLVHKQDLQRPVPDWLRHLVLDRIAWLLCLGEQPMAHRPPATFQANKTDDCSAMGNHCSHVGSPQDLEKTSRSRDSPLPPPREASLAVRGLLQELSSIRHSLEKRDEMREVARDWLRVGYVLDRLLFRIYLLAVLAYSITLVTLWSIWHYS
Method in brief: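 Rat cortical homogenate, competition against [3H]LY278584 binding. Ki is the concentration giving half-maximal inhibition of binding, as the mean ± S.E.M. of three determinations.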

[4] = molecular target: 5-hydroxytryptamine receptor 4 (Cavia porcellus, UniProt O70528); assay: Displacement of [3H]GR-113808 from 5HT4 receptor in guinea pig striatum
Chain of 5-hydroxytryptamine receptor 4 (O70528 whole entry): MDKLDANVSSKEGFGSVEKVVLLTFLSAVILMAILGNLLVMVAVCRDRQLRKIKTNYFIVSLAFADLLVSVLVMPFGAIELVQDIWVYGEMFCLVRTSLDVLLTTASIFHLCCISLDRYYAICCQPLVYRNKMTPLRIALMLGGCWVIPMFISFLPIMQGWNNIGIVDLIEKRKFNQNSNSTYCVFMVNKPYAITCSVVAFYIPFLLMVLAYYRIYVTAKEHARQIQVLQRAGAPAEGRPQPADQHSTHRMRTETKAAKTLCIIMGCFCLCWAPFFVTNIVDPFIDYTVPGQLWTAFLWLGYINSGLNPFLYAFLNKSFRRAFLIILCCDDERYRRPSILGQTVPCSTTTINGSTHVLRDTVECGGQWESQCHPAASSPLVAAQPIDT

[5] = molecular target: D(2) dopamine receptor (Rattus norvegicus, UniProt P61169); assay: Displacement of [3H]spiperone from dopamine D2 receptor in rat striatum
Chain of D(2) dopamine receptor (P61169 whole entry): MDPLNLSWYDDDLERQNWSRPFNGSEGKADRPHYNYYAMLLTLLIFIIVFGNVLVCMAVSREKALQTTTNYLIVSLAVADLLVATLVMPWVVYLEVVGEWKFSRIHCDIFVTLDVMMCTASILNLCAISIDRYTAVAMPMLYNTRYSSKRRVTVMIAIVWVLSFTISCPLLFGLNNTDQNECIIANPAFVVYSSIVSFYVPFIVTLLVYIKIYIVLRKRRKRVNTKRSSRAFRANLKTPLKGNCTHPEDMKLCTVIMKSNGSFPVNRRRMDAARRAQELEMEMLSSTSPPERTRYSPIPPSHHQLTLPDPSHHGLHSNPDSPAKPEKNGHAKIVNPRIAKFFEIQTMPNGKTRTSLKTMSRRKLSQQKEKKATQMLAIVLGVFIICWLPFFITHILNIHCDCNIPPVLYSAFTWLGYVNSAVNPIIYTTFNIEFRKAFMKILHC

[6] = molecular target: T3, 5-hydroxytryptamine receptor 1A (Rattus norvegicus, UniProt P19327); assay: Displacement of [3H]8-OHDPAT from 5HT1A receptor in rat hippocampus; format: tissue-based
T3 sequence (P19327 whole entry): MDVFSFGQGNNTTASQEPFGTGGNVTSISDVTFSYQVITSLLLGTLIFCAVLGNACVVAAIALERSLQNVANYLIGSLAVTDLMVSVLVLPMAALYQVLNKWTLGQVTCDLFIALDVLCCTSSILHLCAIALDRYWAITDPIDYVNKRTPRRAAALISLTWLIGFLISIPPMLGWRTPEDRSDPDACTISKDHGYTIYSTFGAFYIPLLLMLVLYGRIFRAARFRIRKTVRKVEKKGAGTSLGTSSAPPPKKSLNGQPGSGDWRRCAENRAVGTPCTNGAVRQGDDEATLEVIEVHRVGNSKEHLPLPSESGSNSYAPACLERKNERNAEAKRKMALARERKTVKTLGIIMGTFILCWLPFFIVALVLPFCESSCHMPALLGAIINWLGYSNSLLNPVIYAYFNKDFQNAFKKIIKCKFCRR

[7] = molecular target: 5-hydroxytryptamine receptor 2A (Rattus norvegicus, UniProt P14842); assay: Displacement of [3H]ketanserin from 5HT2A receptor in rat cortex
Chain of 5-hydroxytryptamine receptor 2A (P14842 whole entry): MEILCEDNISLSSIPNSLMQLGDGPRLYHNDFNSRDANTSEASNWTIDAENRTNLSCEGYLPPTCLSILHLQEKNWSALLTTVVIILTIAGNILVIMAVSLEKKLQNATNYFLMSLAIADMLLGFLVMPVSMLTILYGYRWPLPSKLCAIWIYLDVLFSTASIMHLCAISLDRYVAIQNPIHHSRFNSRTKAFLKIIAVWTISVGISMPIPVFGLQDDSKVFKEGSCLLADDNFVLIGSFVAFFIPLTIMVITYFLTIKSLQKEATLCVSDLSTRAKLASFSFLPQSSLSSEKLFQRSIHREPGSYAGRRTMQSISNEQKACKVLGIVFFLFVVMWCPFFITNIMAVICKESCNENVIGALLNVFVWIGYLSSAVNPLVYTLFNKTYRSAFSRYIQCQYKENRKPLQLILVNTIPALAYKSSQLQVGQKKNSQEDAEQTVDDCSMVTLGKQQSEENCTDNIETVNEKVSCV

[8] = Ratio of drug level from brain to plasma in rat at 1 mg/kg, iv; format: ADME, organism-based; set-up: dose 1 mg/kg, route intravenous
Method in brief: (§1)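 Rats given a single iv injection (0.25–1 mg/kg) and killed 30 min afterwards. Brain/plasma ratio calculated assuming 1 g tissue equals 1 mL water. Three animals per dose, mean ± SEM.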

[9] = tested on: Rattus norvegicus; assay: Plasma concentration in rat at 0.25 mg/kg, iv; format: ADME, organism-based; set-up: dose 0.25 mg/kg, route intravenous; conditions: in vivo, BLD = below limit of detection
Method in brief: (§2)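 Rats dosed iv at 0.25–1 mg/kg and sacrificed 30 min after injection. Mean ± SEM of three animals. Brain/plasma ratio assumes 1 g tissue equals 1 mL water.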

[10] = molecular target: D(1A) dopamine receptor (Rattus norvegicus, UniProt P18901); assay: Displacement of [3H]SCH-23390 from dopamine D1 receptor in rat striatum
Chain of D(1A) dopamine receptor (P18901 whole entry): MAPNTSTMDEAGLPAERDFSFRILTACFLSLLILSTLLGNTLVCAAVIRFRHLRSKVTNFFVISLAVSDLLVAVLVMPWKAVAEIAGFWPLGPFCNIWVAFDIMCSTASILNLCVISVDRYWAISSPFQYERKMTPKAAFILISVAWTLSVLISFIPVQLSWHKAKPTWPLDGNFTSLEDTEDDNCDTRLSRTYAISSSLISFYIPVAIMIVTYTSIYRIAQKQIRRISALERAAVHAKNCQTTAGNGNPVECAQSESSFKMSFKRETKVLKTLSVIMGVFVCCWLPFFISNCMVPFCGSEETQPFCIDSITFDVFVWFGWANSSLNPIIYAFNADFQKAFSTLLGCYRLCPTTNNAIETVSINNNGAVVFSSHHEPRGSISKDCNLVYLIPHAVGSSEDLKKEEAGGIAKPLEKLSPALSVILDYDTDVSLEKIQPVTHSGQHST

[11] = tested on: Brain; assay: Drug level in rat brain at 1 mg/kg, iv; format: ADME, organism-based; set-up: dose 1 mg/kg, route intravenous; conditions: read-out: Drug uptake, in vivo; method in brief: as §2
[12] = tested on: Brain; assay: Drug level in rat brain at 0.5 mg/kg, iv; format: ADME, organism-based; set-up: dose 0.5 mg/kg, route intravenous; conditions: in vivo, read-out: Drug uptake; method in brief: as §2
[13] = molecular target: T4, Alpha-2A adrenergic receptor (Rattus norvegicus, UniProt P22909); assay: Displacement of [3H]RX821002 from adrenergic alpha2 receptor in rat cortex
T4 sequence (P22909 whole entry): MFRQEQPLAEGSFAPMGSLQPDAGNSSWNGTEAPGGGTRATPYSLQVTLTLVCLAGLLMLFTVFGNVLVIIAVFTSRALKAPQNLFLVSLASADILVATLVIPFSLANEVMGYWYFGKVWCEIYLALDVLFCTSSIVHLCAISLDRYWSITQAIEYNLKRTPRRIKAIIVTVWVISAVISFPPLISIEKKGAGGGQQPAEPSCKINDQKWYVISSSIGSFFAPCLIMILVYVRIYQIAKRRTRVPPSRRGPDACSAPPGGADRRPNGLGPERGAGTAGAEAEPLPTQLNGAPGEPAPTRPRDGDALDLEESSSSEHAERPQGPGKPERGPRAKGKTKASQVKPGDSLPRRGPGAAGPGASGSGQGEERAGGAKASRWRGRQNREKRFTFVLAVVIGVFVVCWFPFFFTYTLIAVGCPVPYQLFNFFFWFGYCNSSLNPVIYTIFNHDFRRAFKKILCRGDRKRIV

[14] = Ratio of drug level from brain to plasma in rat at 0.5 mg/kg, iv; format: ADME, organism-based; set-up: dose 0.5 mg/kg, route intravenous; method in brief: as §1

EC50 [1]	IC50 [2]	Ki [3] [µM]	Ki [4] [µM]	Ki [5] [µM]	Ki [6] [µM]	IC50 ([2]; read-out: IC50) [µM]	Ki [7] [µM]	Kp [8]	Cp [9]	Ki [10] [µM]	concentration [11] [nM]	concentration [12] [nM]	Ki [13] [µM]	Kp [14]	Structure (SMILES)
Not Active	Not Active	0.0022	–	–	–	–	–	–	–	–	–	–	–	–	c1ccc(CN2CCN(c3nc4ncccc4n4cccc34)CC2)cc1
–	–	0.00068	> 10	> 10	> 10	0.27	> 10	1	BLD	> 10	210	90	> 10	1.3	Fc1ccc2c(c1)nc(N1CCN(Cc3cnc[nH]3)CC1)c1cccn12
